Experimental data as given in PMC5656813 (Arthritis & Rheumatology (Hoboken, N.j.), 2017).

What was measured:
[1] = tested on: RA patients; experiment: Study 1, treatment‐emergent adverse events; type: in vivo, human; conditions: for treatment-related TEAE: Abdominal discomfort / treatment-related TEAE: Abdominal pain, upper / treatment-related TEAE: Aspartate aminotransferase increased / treatment-related TEAE: Blood amylase increased / treatment-related TEAE: Blood and lymphatic system disorders / treatment-related TEAE: Blood triglycerides increased / treatment-related TEAE: Cystitis, noninfectious / treatment-related TEAE: Duodenogastric reflux / treatment-related TEAE: Ear and labyrinth disorders / treatment-related TEAE: Gastrointestinal disorders / treatment-related TEAE: Gastrointestinal pain / treatment-related TEAE: General disorders and administration site reactions / treatment-related TEAE: Gingival bleeding / treatment-related TEAE: Infections and infestations / treatment-related TEAE: Laboratory findings / treatment-related TEAE: Lipase increased / treatment-related TEAE: Musculoskeletal and connective tissue disorders / treatment-related TEAE: Nervous system disorders / treatment-related TEAE: Renal and urinary disorders: study 1
Outline: (§1)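 Both double-blind, placebo-controlled trials in RA patients on stable MTX. Oral capsules daily for 4 weeks, with 7–10-day follow-up: 200 mg once daily or 100 mg twice daily (study 1); 30, 75, 150 or 300 mg once daily (study 2). At every visit: AEs, vital signs, hematology, serum biochemistry, coagulation and urinalysis. EKG at baseline and follow-up, plus week 4 in study 1. Safety population, descriptive treatment-emergent AE summaries.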

[2] = Studies 1 and 2, steady‐state plasma PK of filgotinib and its major metabolite; type: in vivo, human; conditions: for Cmax / Tmax / AUC: human, plasma, oral
Outline: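 RA patients on stable methotrexate took oral test compound or placebo capsules for 4 weeks: 200 mg once daily or 100 mg twice daily (study 1), or 30, 75, 150 or 300 mg once daily (study 2). In a subset (12 and 15 patients), plasma parent and major metabolite were sampled predose and 1, 2, 3, 5 and 8 h after the morning dose, at week 2 or 4. Descriptive statistics were calculated by dose.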

[3] = tested on: RA patients; experiment: Studies 1 and 2, laboratory safety, hematology, vital signs, EKG; type: in vivo, human
Outline: as §1

[4] = tested on: JAK‐1 relative to JAK‐2; conditions: human whole blood assays; cited from earlier work

O=C(Nc1nc2cccc(-c3ccc(CN4CCS(=O)(=O)CC4)cc3)n2n1)C1CC1 [Filgotinib]
treatment-related TEAE: Abdominal discomfort ([1]; 100 mg twice daily): 1 (8.3) number (%) of patients
treatment-related TEAE: Abdominal pain, upper ([1]; 100 mg twice daily): 0 number (%) of patients
treatment-related TEAE: Aspartate aminotransferase increased ([1]; 100 mg twice daily): 0 number (%) of patients
treatment-related TEAE: Blood amylase increased ([1]; 100 mg twice daily): 0 number (%) of patients
treatment-related TEAE: Blood and lymphatic system disorders ([1]; 100 mg twice daily): 0 number (%) of patients
treatment-related TEAE: Blood triglycerides increased ([1]; 100 mg twice daily): 0 number (%) of patients
treatment-related TEAE: Cystitis, noninfectious ([1]; 100 mg twice daily): 0 number (%) of patients
treatment-related TEAE: Duodenogastric reflux ([1]; 100 mg twice daily): 0 number (%) of patients
treatment-related TEAE: Ear and labyrinth disorders ([1]; 100 mg twice daily): 0 number (%) of patients
treatment-related TEAE: Gastrointestinal disorders ([1]; 100 mg twice daily): 2 (16.7) number (%) of patients
treatment-related TEAE: Gastrointestinal pain ([1]; 100 mg twice daily): 0 number (%) of patients
treatment-related TEAE: General disorders and administration site reactions ([1]; 100 mg twice daily): 0 number (%) of patients
treatment-related TEAE: Gingival bleeding ([1]; 100 mg twice daily): 0 number (%) of patients
treatment-related TEAE: Infections and infestations ([1]; 100 mg twice daily): 0 number (%) of patients
treatment-related TEAE: Laboratory findings ([1]; 100 mg twice daily): 1 (8.3) number (%) of patients
treatment-related TEAE: Lipase increased ([1]; 100 mg twice daily): 1 (8.3) number (%) of patients
treatment-related TEAE: Musculoskeletal and connective tissue disorders ([1]; 100 mg twice daily): 0 number (%) of patients
treatment-related TEAE: Nervous system disorders ([1]; 100 mg twice daily): 1 (8.3) number (%) of patients
treatment-related TEAE: Renal and urinary disorders ([1]; 100 mg twice daily): 0 number (%) of patients
treatment-related TEAE: Abdominal discomfort ([1]; 200 mg once daily): 0 number (%) of patients
treatment-related TEAE: Abdominal pain, upper ([1]; 200 mg once daily): 1 (8.3) number (%) of patients
treatment-related TEAE: Aspartate aminotransferase increased ([1]; 200 mg once daily): 0 number (%) of patients
treatment-related TEAE: Blood amylase increased ([1]; 200 mg once daily): 0 number (%) of patients
treatment-related TEAE: Blood and lymphatic system disorders ([1]; 200 mg once daily): 0 number (%) of patients
treatment-related TEAE: Blood triglycerides increased ([1]; 200 mg once daily): 0 number (%) of patients
treatment-related TEAE: Cystitis, noninfectious ([1]; 200 mg once daily): 0 number (%) of patients
treatment-related TEAE: Duodenogastric reflux ([1]; 200 mg once daily): 0 number (%) of patients
treatment-related TEAE: Ear and labyrinth disorders ([1]; 200 mg once daily): 0 number (%) of patients
treatment-related TEAE: Gastrointestinal disorders ([1]; 200 mg once daily): 2 (16.7) number (%) of patients
treatment-related TEAE: Gastrointestinal pain ([1]; 200 mg once daily): 0 number (%) of patients
treatment-related TEAE: General disorders and administration site reactions ([1]; 200 mg once daily): 0 number (%) of patients
treatment-related TEAE: Gingival bleeding ([1]; 200 mg once daily): 0 number (%) of patients
treatment-related TEAE: Infections and infestations ([1]; 200 mg once daily): 0 number (%) of patients
treatment-related TEAE: Laboratory findings ([1]; 200 mg once daily): 0 number (%) of patients
treatment-related TEAE: Lipase increased ([1]; 200 mg once daily): 0 number (%) of patients
treatment-related TEAE: Musculoskeletal and connective tissue disorders ([1]; 200 mg once daily): 0 number (%) of patients
treatment-related TEAE: Nervous system disorders ([1]; 200 mg once daily): 1 (8.3) number (%) of patients
treatment-related TEAE: Renal and urinary disorders ([1]; 200 mg once daily): 0 number (%) of patients
overall tolerability ([1]; studies 1 and 2): generally well tolerated
dose proportionality of PK ([2]; 30–300 mg range): essentially dose proportional
Cmax ([2]; 30 mg): 71.6 ng/mL
Tmax ([2]; 30 mg): 1 h
AUC ([2]; 30 mg, AUCtau of filgotinib, steady state, 30 mg once daily, study 2, arithmetic mean (coefficient of variation)): 1340 ng·h/mL
Cmax ([2]; 75 mg): 492 ng/mL
Cmax ([2]; 100 mg): 730 ng/mL
AUC ([2]; 100 mg, AUCtau of filgotinib, steady state, 100 mg twice daily, study 1, arithmetic mean (coefficient of variation)): 2470 ng·h/mL
Cmax ([2]; 150 mg): 1160 ng/mL
Tmax ([2]; 150 mg): 1 h
AUC ([2]; 150 mg, AUCtau of filgotinib, steady state, 150 mg once daily, study 2, arithmetic mean (coefficient of variation)): 6440 ng·h/mL
AUC ([2]; 150 mg, AUCtau, other 4 patients, 150 mg once daily, study 2): 4790 to 5290 ng·h/mL
Cmax ([2]; 200 mg): 1430 ng/mL
AUC ([2]; 200 mg, AUCtau of filgotinib, steady state, 200 mg once daily, study 1, arithmetic mean (coefficient of variation)): 5380 ng·h/mL
Cmax ([2]; 300 mg): 1340 ng/mL
AUC ([2]; 300 mg, AUCtau of filgotinib, steady state, 300 mg once daily, study 2, arithmetic mean (coefficient of variation)): 7710 ng·h/mL
time of dosing to attain steady state ([2]; in vivo): ≤ 2 days
Creatinine, mean change, day 28 ([3]; 30 mg once daily): 1.47 µmol/L
HDL cholesterol, mean change, day 28 ([3]; 30 mg once daily): 0.03 mmol/L
Hemoglobin, mean change, day 28 ([3]; 30 mg once daily): −0.3 gm/liter
LDL cholesterol, mean change, day 28 ([3]; 30 mg once daily): 0.25 mmol/L
Neutrophils, mean change, day 28 ([3]; 30 mg once daily): -6.5e+08 L⁻¹
Platelets, mean change, day 28 ([3]; 30 mg once daily): -1.8e+10 L⁻¹
Creatinine, mean change, day 28 ([3]; 75 mg once daily): 5.18 µmol/L
HDL cholesterol, mean change, day 28 ([3]; 75 mg once daily): 0.11 mmol/L
Hemoglobin, mean change, day 28 ([3]; 75 mg once daily): 2.0 gm/liter
LDL cholesterol, mean change, day 28 ([3]; 75 mg once daily): 0.14 mmol/L
Neutrophils, mean change, day 28 ([3]; 75 mg once daily): -7.4e+08 L⁻¹
Platelets, mean change, day 28 ([3]; 75 mg once daily): -3.5e+10 L⁻¹
Creatinine, mean change, day 28 ([3]; 100 mg twice daily): -6.98 µmol/L
HDL cholesterol, mean change, day 28 ([3]; 100 mg twice daily): 0.20 mmol/L
Hemoglobin, mean change, day 28 ([3]; 100 mg twice daily): 3.0 gm/liter
LDL cholesterol, mean change, day 28 ([3]; 100 mg twice daily): 0.07 mmol/L
Neutrophils, mean change, day 28 ([3]; 100 mg twice daily): -1.45e+09 L⁻¹
Platelets, mean change, day 28 ([3]; 100 mg twice daily): -3.5e+10 L⁻¹
Creatinine, mean change, day 28 ([3]; 150 mg once daily): 4.50 µmol/L
HDL cholesterol, mean change, day 28 ([3]; 150 mg once daily): 0.07 mmol/L
Hemoglobin, mean change, day 28 ([3]; 150 mg once daily): −1.0 gm/liter
LDL cholesterol, mean change, day 28 ([3]; 150 mg once daily): 0.01 mmol/L
Neutrophils, mean change, day 28 ([3]; 150 mg once daily): -1.37e+09 L⁻¹
Platelets, mean change, day 28 ([3]; 150 mg once daily): -3.2e+10 L⁻¹
increase in HDL at week 4 versus baseline ([3]; 200 mg): ~15%
Creatinine, mean change, day 28 ([3]; 200 mg once daily): 5.47 µmol/L
HDL cholesterol, mean change, day 28 ([3]; 200 mg once daily): 0.16 mmol/L
Hemoglobin, mean change, day 28 ([3]; 200 mg once daily): 7.8 gm/liter
LDL cholesterol, mean change, day 28 ([3]; 200 mg once daily): -0.25 mmol/L
Neutrophils, mean change, day 28 ([3]; 200 mg once daily): -1.21e+09 L⁻¹
Platelets, mean change, day 28 ([3]; 200 mg once daily): -3.3e+10 L⁻¹
increase in HDL at week 4 versus baseline ([3]; 300 mg): > 30%
Creatinine, mean change, day 28 ([3]; 300 mg once daily): 6.90 µmol/L
HDL cholesterol, mean change, day 28 ([3]; 300 mg once daily): 0.48 mmol/L
Hemoglobin, mean change, day 28 ([3]; 300 mg once daily): 4.4 gm/liter
LDL cholesterol, mean change, day 28 ([3]; 300 mg once daily): 0.37 mmol/L
Neutrophils, mean change, day 28 ([3]; 300 mg once daily): -1.13e+09 L⁻¹
Platelets, mean change, day 28 ([3]; 300 mg once daily): -5.8e+10 L⁻¹
decrease in neutrophils from baseline ([3]; doses of ≥75 mg): 14–24%
lymphocytes and lymphocyte subpopulations ([3]; during filgotinib treatment): unaffected
liver function tests (transaminases) ([3]; in vivo): lack of changes
neutropenia ([3]; in vivo): no neutropenia
reticulocytes ([3]; in vivo): absence of effects
vital signs values and EKG parameters ([3]; in vivo): No clinically relevant trends or changes
selectivity for inhibition of JAK‐1 relative to JAK‐2 [4]: ~30 fold
